The results in this text go back to PubChem BioAssay AID624105 (Broad Institute, 2012).

Active and inactive are the calls of the source.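 The calls were made as follows: active = growth reading drops at least 35% at both 405 and 600 nm in duplicate, reached below 10 µM; inactive = the rest, including effects in the opposite direction.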

One assay has as its system P. aeruginosa PAK mexAB-oprM +EDDHA growth, OD600, 28 h. Put plainly: efflux-deficient P. aeruginosa growth delay, iron chelation, dose response, PAK mexAB-OprM pump mutant, OD600, dry powder (AID 624105).
Details: not given
The method, boiled down: (§1)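 Material: P. aeruginosa PAK ΔmexAB-oprM | Buffer or medium: Succinate M9, pH 7.0, with 2 µM EDDHA iron chelator | Times: Bacteria exposed to compounds 28 h at 30 °C | Compound dosing: Dose series, final compound 15 nM up to 100 µM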
Turning to `N#CC(c1ccc(F)cc1)c1cccc(C(F)(F)F)n1` (centres undefined), the AC35 is 6.72 µM.

Consider `N#CC(c1ccc(Cl)cc1)c1ncccc1Cl` (centres undefined), for which the AC35 was 6.05 µM.

Consider `N#CC(c1ccc(Cl)cc1)c1cccc(C(F)(F)F)n1` (centres undefined), for which the AC35 was 12 µM. Still for that read-out and setting: under `N#Cc1cccc(C(C#N)c2ccc(F)cc2)n1` (centres undefined) stands 54.9 µM. Take `COCCOCCC(C#N)c1ccc(F)cc1` (centres undefined): the AC35 is 51.9 µM.

As to `N#CC(c1ccc(Cl)cc1)N1CCCC1` (centres undefined), the AC35 was > 100 µM (inactive).

Consider `CCCCC(C#N)c1ccc(F)cn1` (centres undefined), for which the AC35 was 51.7 µM. For `N#CC(c1ccc(F)cc1)c1cccc(Cl)n1` (centres undefined), the AC35 was 11.5 µM. For the compound `N#CC(c1cccc(Cl)n1)c1ccc(Cl)cc1F` (centres undefined), the AC35 is 7.15 µM. With `N#CC(c1ccc(Cl)cc1)c1ccccn1` (centres undefined), the AC35 was 31 µM.

`COCCC(C#N)c1ccc(F)cc1` (centres undefined): the AC35 was 95.8 µM. Consider `N#CC(c1cccc(C(F)(F)F)n1)c1ccc(Cl)cc1F` (centres undefined), for which the AC35 is 8.69 µM. Turning to `CN(C)CCCC(C#N)c1ccc(F)cc1` (centres undefined), the AC35 was 49.5 µM. With `N#CC(c1ccc(Cl)cc1)c1cccc(Cl)n1` (centres undefined), the AC35 is 8.36 µM.

Test system in a further assay: not listed separately
The assay is described as above. The note with it: P. aeruginosa PAK mexAB-oprM +EDDHA growth, OD600, 28 h; at 100 µM (top of the series). In a few lines:
as §1
For the compound `COCCOCCC(C#N)c1ccc(Cl)cc1` (centres undefined), the growth change, negative = inhibition was -6.59% (inactive). The same measure, in the same setting: under `Clc1ccc(C(c2cccc(Cl)n2)c2nn[nH]n2)cc1` (centres undefined) stands 11.1% (inactive); under `CCCCC(C#N)c1ccccn1` (centres undefined), -13.4% (inactive); under `CN(C)CCCC(C#N)c1ccc(Cl)cc1` (centres undefined), -3.26% (inactive). Consider `N#CC(c1ccc(C(F)(F)F)c(Cl)n1)c1ccccc1OC(F)(F)F` (centres undefined), for which the growth change, negative = inhibition is -14.9% (inactive).
